{
  "source": "paper PMC9339567",
  "about": "(Journal of Food and Drug Analysis, 2016)",
  "key": {"[1]": {"details": "ref 32 (Sampath Kumar et al); cited from earlier work"}, "[2]": {"details": "cited from earlier work"}, "[3]": {"details": "ref 28 (Tanzadehpanah et al); cited from earlier work"}, "HFLF-PI 5 cells": {"tested_on": "HFLF-PI 5 cells", "test": "Cytotoxicity assay", "type": "cell-based, human", "details": "0–1 mg/mL, MTT 570 nm", "how_it_was_run": "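HFLF-PI 5 human lung cells were grown in RPMI with penicillin/streptomycin and 10% FBS at 37°C, 5% CO2. Cells were seeded at 1 × 10^5 cells/mL and, at 75% confluence, exposed to test compound at 0–1 mg/mL for 24, 48 or 72 hours, with PBS as control. After PBS washes, MTT (5 mg/mL stock) was added overnight at 37°C and formazan dissolved in DMSO. A570 was read and cytotoxicity % calculated relative to control.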"}, "[4]": {"test": "DPPH radical scavenging assay", "details": "15 μg/mL; absorbance 517 nm, 30 minutes in dark, room temperature; triplicate", "how_it_was_run": "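Test compound at 0.007–1 mg/mL, or GSH positive control over the same range, was mixed with an equal volume of 99.5% ethanol containing 0.02% DPPH. The mixture was held 30 minutes in the dark at room temperature and A517 read, with distilled water replacing sample as control. Scavenging % = (Acontrol − Asample)/Acontrol × 100; triplicate.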"}, "[5]": {"test": "ABTS radical scavenging activity assay", "details": "6 minutes incubation, absorbance 734 nm; triplicate"}},
  "note": "Entries after “also recorded” stand apart in the source; their conditions may differ. Where no end group is shown, it is not given here.",
  "data": [
    {"substance": "ACFL", "values": [
      {"measurement": "Inhibition of the oxidation process relative to α-tocopherol", "setting": "[1]", "value": "greater levels of inhibition of the oxidation process"}
    ]},
    {"substance": "HGPLGPL", "values": [
      {"measurement": "Activity against ROS and linoleic acid peroxidation", "setting": "[2]", "value": "strong activity"}
    ]},
    {"substance": "LTEQESGVPVMK", "values": [
      {"measurement": "IC50 DPPH radical scavenging", "setting": "[3]", "value": "28.6 ± 1.08", "unit": "µg/mL"}
    ]},
    {"substance": "WESLSRLLG [WG-9]", "values": [
      {"measurement": "Effect on cell viability", "setting": "HFLF-PI 5 cells; 24 hours, triplicate", "value": "no significantly effect on cell viability; also recorded: no significant cytotoxic effect"},
      {"measurement": "Effect on cell viability", "setting": "HFLF-PI 5 cells; 48 hours, p < 0.05", "value": "significantly reduced"},
      {"measurement": "Effect on cell viability", "setting": "HFLF-PI 5 cells; 72 hours, p < 0.05", "value": "significantly reduced"}
    ]},
    {"substance": "glutathione [GSH]", "values": [
      {"measurement": "DPPH-radical scavenging", "setting": "[4]", "value": 67, "unit": "%"},
      {"measurement": "IC50 ABTS radical scavenging", "setting": "[5]", "value": "< 15", "unit": "µg/mL"}
    ]}
  ]
}
